Source: ChEMBL document CHEMBL5214998, “Development of Macrocyclic PRMT5-Adaptor Protein Interaction Inhibitors” (J Med Chem, 2022)
Blank lines part the entries; values can stand above or below the compound they belong to. The source made the active and inactive calls. The rule behind the calls is not given here. Numbered stars: 1 amine (or outer) side, 2 acyl side, 3 side chain; on linkers, the order of the positions; unused ones are H or OH. Bridge positions count the residues as written; N and C are the ends. Square brackets hold non-standard residues; d marks the D form. Peptide text beside a SMILES is read from it. * marks the point of attachment. FITC = O=C1OC2(c3ccc(O)cc3Oc3cc(O)ccc32)c2ccc(NC(=S)*)cc21; Hag = O=C([C@H](CCC=[*:3])N[*:1])[*:2]; dAllylGly = C=CC[C@@H](N)C(=O)O

How the values were obtained:
PRMT5/MEP50 complex [1] = target: T1, PRMT5/MEP50 complex (Homo sapiens, UniProt O14744); test: Binding affinity to PRMT5/MEP50 (unknown origin) assessed as inhibition constant by FITC- Competitive binding assay; type: protein-complex assay
T1 sequence (O14744 whole entry): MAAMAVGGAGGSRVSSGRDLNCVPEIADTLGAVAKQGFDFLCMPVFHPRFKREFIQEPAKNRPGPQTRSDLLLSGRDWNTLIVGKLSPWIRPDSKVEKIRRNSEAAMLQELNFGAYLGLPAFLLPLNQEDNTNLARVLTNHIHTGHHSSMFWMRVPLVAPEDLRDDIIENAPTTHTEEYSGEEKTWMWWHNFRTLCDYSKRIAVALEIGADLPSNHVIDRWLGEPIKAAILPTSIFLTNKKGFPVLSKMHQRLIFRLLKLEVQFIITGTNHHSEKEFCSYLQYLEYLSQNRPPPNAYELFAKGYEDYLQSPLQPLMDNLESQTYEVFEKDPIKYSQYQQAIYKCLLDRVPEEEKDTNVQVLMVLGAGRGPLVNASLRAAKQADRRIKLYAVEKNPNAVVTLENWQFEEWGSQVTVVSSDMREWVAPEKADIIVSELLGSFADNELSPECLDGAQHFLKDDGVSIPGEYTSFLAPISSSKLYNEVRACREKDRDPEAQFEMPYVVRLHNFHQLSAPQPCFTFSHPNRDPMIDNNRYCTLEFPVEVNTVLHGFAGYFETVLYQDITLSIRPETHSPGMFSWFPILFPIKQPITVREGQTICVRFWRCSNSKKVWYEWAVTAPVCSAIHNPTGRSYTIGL
T1 sequence (Q9BQA1 whole entry, further chain): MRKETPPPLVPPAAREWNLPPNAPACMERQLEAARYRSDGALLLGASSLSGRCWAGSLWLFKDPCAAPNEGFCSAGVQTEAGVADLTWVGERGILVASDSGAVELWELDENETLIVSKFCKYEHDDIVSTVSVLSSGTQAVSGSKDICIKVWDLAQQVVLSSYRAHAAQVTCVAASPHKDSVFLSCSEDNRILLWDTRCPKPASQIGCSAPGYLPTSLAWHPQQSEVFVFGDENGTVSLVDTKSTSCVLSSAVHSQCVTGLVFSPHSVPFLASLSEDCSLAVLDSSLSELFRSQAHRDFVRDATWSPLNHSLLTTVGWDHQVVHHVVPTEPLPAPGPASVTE
Summary of the method: (§1)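 Competitive FP: 1 nM FITC-labeled tracer peptide with PRMT5-MEP50 (194 nM with tracer 50; 600 nM with tracer 21); unlabeled peptide titrated as two-fold dilutions in 50 mM HEPES, 250 mM NaCl, 1 mM TCEP, 0.01% Tween 20, pH 8.0; room temperature up to 1 h 45 min; read 485/535 nm; triplicate.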

Flp-In-T-REx-293 [2] = test: Inhibition of PRMT5/RioK1 protein-protein interaction in human Flp-In-T-REx-293 cells over-expressed with GFP-PRMT5 at 50 uM incubated for 2 hrs by immunoprecipitation assay; type: cell-based
Summary of the method: (§2)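 S100 extracts from induced Flp-In T-REx 293 cells expressing GFP-tagged proteins were treated with peptide at 50 µM (or DMSO) for 1 h at room temperature. GFP-Trap beads were then added for 2 h at 4 °C and washed. Co-purified PRMT5, MEP50, RioK1 and pICln were detected by immunoblot with fluorescent secondary antibodies.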

[3] = Inhibition of full length human ICLN/PRMT5 (unknown origin) protein-protein interaction by fluorescence polarization assay
Flp-In-T-REx-293 [4] = test: Inhibition of PRMT5/RioK1 protein-protein interaction in human Flp-In-T-REx-293 cells over-expressed with GFP-RioK1 at 50 uM incubated for 2 hrs by immunoprecipitation assay; type: cell-based; summary of the method: as §2
PRMT5/MEP50 complex [5] = target: PRMT5/MEP50 complex (Homo sapiens, UniProt O14744+Q9BQA1); test: Binding affinity to PRMT5/MEP50 (unknown origin) assessed as dissociation constant by FITC- Competitive binding assay; type: protein-complex assay
PRMT5/MEP50 complex (Homo sapiens, UniProt O14744+Q9BQA1), sequence (O14744 whole entry): as the sequence (O14744 whole entry) above
PRMT5/MEP50 complex (Homo sapiens, UniProt O14744+Q9BQA1), sequence (Q9BQA1 whole entry): as the sequence (Q9BQA1 whole entry, further chain) above

[6] = Stability in human U2OS cells assessed as half life incubated upto 24 hrs by HPLC analysis; type: ADME, cell-based; details: U2OS cell lysate
PRMT5/MEP50 complex [7] = target: T1, PRMT5/MEP50 complex; test: Inhibition of PRMT5/MEP50 (unknown origin) incubated for 1 to 2 hrs in presence of tracer 21 by competitive fluorescence polarization assay; type: protein-complex assay; summary of the method: as §1
PRMT5/MEP50 complex [8] = target: T1, PRMT5/MEP50 complex; test: Inhibition of PRMT5/MEP50 (unknown origin) incubated for 1 to 2 hrs in presence of tracer 50 by competitive fluorescence polarization assay; type: protein-complex assay; summary of the method: as §1

Compound: CC(=O)N[C@H](C(=O)N1CCC[C@H]1C(=O)N[C@H]1CCCCC[C@@H](C(=O)N[C@@H](CC(=O)O)C(=O)N[C@@H](C)C(=O)N[C@@H](CC(C(=O)O)C(=O)O)C(N)=O)NC(=O)[C@H](Cc2ccc([N+](=O)[O-])cc2)NC(=O)[C@H](CCC(N)=O)NC1=O)C(C)C
inhibition (Flp-In-T-REx-293 [2]): Active | IC50 [3]: 654 nM | inhibition (Flp-In-T-REx-293 [4]): Active

Compound: CC(C)[C@H](NC(=O)[C@H](CCCNC(=N)N)NC(=O)[C@H](CO)NC(=O)COCCOCCNC(=S)Nc1ccc2c(c1)C(=O)OC21c2ccc(O)cc2Oc2cc(O)ccc21)C(=O)N[C@H](C(=O)N1CCC[C@H]1C(=O)N[C@H]1C/C=C/C[C@H](C(=O)N[C@@H](CC(=O)O)C(=O)N[C@@H](C)C(=O)N[C@@H](CC(=O)O)C(N)=O)NC(=O)[C@H](Cc2ccccc2)NC(=O)[C@H](CCC(N)=O)NC1=O)C(C)C (stereo in doubt; form 2)
Kd (PRMT5/MEP50 complex [5]): > 2000 nM

Compound: CC(C)[C@H](NC(=O)[C@H](CCCNC(=N)N)NC(=O)[C@H](CO)NC(=O)COCCOCCNC(=S)Nc1ccc2c(c1)C(=O)OC21c2ccc(O)cc2Oc2cc(O)ccc21)C(=O)N[C@H](C(=O)N1CCC[C@H]1C(=O)N[C@H]1CCNC(=O)CC[C@H](C(=O)N[C@@H](CC(=O)O)C(=O)N[C@@H](C)C(=O)N[C@@H](CC(=O)O)C(N)=O)NC(=O)[C@H](Cc2ccccc2)NC(=O)[C@H](CCC(N)=O)NC1=O)C(C)C
Kd (PRMT5/MEP50 complex [5]): > 2000 nM

More lines, now with the values ahead:

Ki (PRMT5/MEP50 complex [1]): 1800 nM
Compound: Ac-SRVVPGQFDDAD-NH2

half-life [6]: 264 min | IC50 (PRMT5/MEP50 complex [7]): 2490 nM | Ki (PRMT5/MEP50 complex [1]): 862 nM | IC50 (PRMT5/MEP50 complex [8]): 5.3 µM
Compound: Ac-VPGQFDDAD-NH2

Kd (PRMT5/MEP50 complex [5]): > 2000 nM
Compound: CC(=O)N[C@H](C(=O)N1CCC[C@H]1C(=O)N[C@H]1CC/C=C/C[C@H](C(=O)N[C@@H](CC(=O)O)C(=O)N[C@@H](C)C(=O)N[C@@H](CC(=O)O)C(=O)N[C@@H](CCCCNC(=S)Nc2ccc3c(c2)C(=O)OC32c3ccc(O)cc3Oc3cc(O)ccc32)C(N)=O)NC(=O)[C@H](Cc2ccccc2)NC(=O)[C@H](CCC(N)=O)NC1=O)C(C)C (Ac-VP[Hag]QF[dAllylGly]DADK(FITC)-NH2; staple (E) 3-6)

Kd (PRMT5/MEP50 complex [5]): > 2000 nM
Compound: CC(=O)N[C@H](C(=O)N1CCC[C@H]1C(=O)N[C@H]1C/C=C\CC[C@H](C(=O)N[C@@H](CC(=O)O)C(=O)N[C@@H](C)C(=O)N[C@@H](CC(=O)O)C(=O)N[C@@H](CCCCNC(=S)Nc2ccc3c(c2)C(=O)OC32c3ccc(O)cc3Oc3cc(O)ccc32)C(N)=O)NC(=O)[C@H](Cc2ccccc2)NC(=O)[C@H](CCC(N)=O)NC1=O)C(C)C
